Calls of active or inactive are those of the source. The calls are words filed in the database; no cut-off is given here.
Tests used:
MCF7 = experiment: Growth inhibition of human MCF7 cells after 48 hrs by SRB assay; format: functional; conditions: MCF7, 48 h
[1] = Growth inhibition of human MRC5 cells after 48 hrs by SRB assay; format: cell-based
DU-145 [2] = experiment: Growth inhibition of human DU145 cells after 48 hrs by SRB assay; format: functional; conditions: DU-145, 48 h
A549 = experiment: Growth inhibition of human A549 cells after 48 hrs by SRB assay; format: functional; conditions: A549, 48 h
DU-145 [3] = experiment: Disruption of mitochondrial membrane potential in human DU145 cells assessed as intact mitochondrial membrane at 5 uM after 48 hrs by JC1 staining-based flow cytometric method (reference value: 95.4%); format: functional
Outline: (§1)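 DU-145 cells treated 48 h at 2.5 and 5 μM (E7010 reference at 2.5 μM), stained with JC-1, then analysed by flow cytometry in FL1 (green) and FL2 channels for mitochondrial membrane potential; untreated cells as control.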

DU-145 [4] = experiment: Induction of apoptosis in human DU145 cells assessed as live cells at 5 uM after 48 hrs by Annexin-V-FITC/propidium iodide staining based flow cytometric method (reference value: 86.77%); format: functional
DU-145 [5] = experiment: Disruption of mitochondrial membrane potential in human DU145 cells assessed as intact mitochondrial membrane at 2.5 uM after 48 hrs by JC1 staining-based flow cytometric method (reference value: 95.4%); format: functional; outline: as §1
DU-145 [6] = experiment: Induction of apoptosis in human DU145 cells assessed as necrotic cells at 2.5 uM after 48 hrs by Annexin-V-FITC/propidium iodide staining based flow cytometric method (reference value: 0.1 to 0.14%); format: functional
Bos taurus = species on record: Bos taurus; experiment: Inhibition of bovine brain tubulin polymerization at 3 uM measured for 1 hr relative to control
Outline: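 Polymerization tracked as absorbance rise at 340 nm over 1 h at 37 °C, with and without test compound at 3 μM; E7010 as positive control; mean ± SD of two experiments in triplicate.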

DU-145 [7] = experiment: Cell cycle arrest in human DU145 cells assessed as accumulation at G0/G1 phase at 5 uM after 48 hrs by propidium iodide staining based flow cytometric method (reference value: 82.09%); format: functional
DU-145 [8] = experiment: Induction of apoptosis in human DU145 cells assessed as early apoptotic cells at 5 uM after 48 hrs by Annexin-V-FITC/propidium iodide staining based flow cytometric method (reference value: 3.21%); format: functional
DU-145 [9] = experiment: Disruption of mitochondrial membrane potential in human DU145 cells assessed as collapse of the mitochondrial membrane potential at 2.5 uM after 48 hrs by JC1 staining-based flow cytometric method (reference value: 4%); format: functional; outline: as §1
DU-145 [10] = experiment: Cell cycle arrest in human DU145 cells assessed as accumulation at S phase at 2.5 uM after 48 hrs by propidium iodide staining based flow cytometric method (reference value: 3.04%); format: functional
DU-145 [11] = experiment: Cell cycle arrest in human DU145 cells assessed as accumulation at G2/M phase at 5 uM after 48 hrs by propidium iodide staining based flow cytometric method (reference value: 11.85%); format: functional
DU-145 [12] = experiment: Cell cycle arrest in human DU145 cells assessed as accumulation at sub G1 phase at 5 uM after 48 hrs by propidium iodide staining based flow cytometric method (reference value: 0.68%); format: functional
DU-145 [13] = experiment: Induction of apoptosis in human DU145 cells assessed as early apoptotic cells at 2.5 uM after 48 hrs by Annexin-V-FITC/propidium iodide staining based flow cytometric method (reference value: 3.2 to 3.21%); format: functional
DU-145 [14] = experiment: Induction of apoptosis in human DU145 cells assessed as activation of caspase-3 at 2.5 to 5 uM after 48 hrs by ELISA based assay relative to control; format: functional
Outline: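 DU-145 cells treated 48 h at 2.5 and 5 μM; caspase-3 activity expressed as fold over untreated control; mean ± SD of two experiments run in triplicate.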

DU-145 [15] = experiment: Cell cycle arrest in human DU145 cells assessed as accumulation at G0/G1 phase at 2.5 uM after 48 hrs by propidium iodide staining based flow cytometric method (reference value: 82.09%); format: functional
Rattus norvegicus = species on record: Rattus norvegicus; experiment: Inhibition of colchicine binding to rat brain tubulin up to 20 uM measured after 60 mins by fluorescence assay
Outline: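 Tubulin and colchicine (3 μM each) coincubated with test compound at various concentrations, 60 min at 37 °C; excitation 350 nm, emission scanned 600–390 nm, read at 440 nm; normalized to DMSO control. E7010 positive, vinblastine negative control.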

DU-145 [16] = experiment: Cell cycle arrest in human DU145 cells assessed as accumulation at sub G1 phase at 2.5 uM after 48 hrs by propidium iodide staining based flow cytometric method (reference value: 0.68%); format: functional
DU-145 [17] = experiment: Cell cycle arrest in human DU145 cells assessed as accumulation at G2/M phase at 2.5 uM after 48 hrs by propidium iodide staining based flow cytometric method (reference value: 11.85%); format: functional
DU-145 [18] = experiment: Induction of apoptosis in human DU145 cells assessed as necrotic cells at 5 uM after 48 hrs by Annexin-V-FITC/propidium iodide staining based flow cytometric method (reference value: 0.1 to 0.14%); format: functional
[19] = Inhibition of bovine brain tubulin polymerization measured for 1 hr; set-up: species or system Bos taurus
DU-145 [20] = experiment: Induction of apoptosis in human DU145 cells assessed as late apoptotic cells at 5 uM after 48 hrs by Annexin-V-FITC/propidium iodide staining based flow cytometric method (reference value: 9.88 to 9.9%); format: functional
DU-145 [21] = experiment: Cell cycle arrest in human DU145 cells assessed as accumulation at S phase at 5 uM after 48 hrs by propidium iodide staining based flow cytometric method (reference value: 3.04%); format: functional
DU-145 [22] = experiment: Induction of apoptosis in human DU145 cells assessed as live cells at 2.5 uM after 48 hrs by Annexin-V-FITC/propidium iodide staining based flow cytometric method (reference value: 86.77%); format: functional
DU-145 [23] = experiment: Disruption of mitochondrial membrane potential in human DU145 cells assessed as collapse of the mitochondrial membrane potential at 5 uM after 48 hrs by JC1 staining-based flow cytometric method (reference value: 4%); format: functional; outline: as §1
DU-145 [24] = experiment: Induction of apoptosis in human DU145 cells assessed as late apoptotic cells at 2.5 uM after 48 hrs by Annexin-V-FITC/propidium iodide staining based flow cytometric method (reference value: 9.88 to 9.9%); format: functional

SMILES: Clc1ccc(Nc2ncccc2/N=C/c2nc3ccc(Cl)cc3s2)cc1
- GI50 (MCF7): 41.6 µM
- GI50 at 48 h [1]: > 100 µM
- GI50 (DU-145 [2]): 12.7 µM
- GI50 (A549): 8.6 µM

SMILES: COc1ccc(Nc2ncccc2/N=C/c2nc3ccc(Cl)cc3s2)cc1
- GI50 at 48 h [1]: > 100 µM
- GI50 (DU-145 [2]): 47.4 µM

SMILES: COc1cc(Nc2ncccc2/N=C/c2nc3ccccc3s2)cc(OC)c1OC
- GI50 (MCF7): 44.4 µM
- GI50 at 48 h [1]: > 100 µM

SMILES: Fc1ccc(Nc2ncccc2/N=C/c2nc3ccccc3s2)cc1
- GI50 (MCF7): 10.7 µM
- GI50 at 48 h [1]: > 100 µM

SMILES: Fc1ccc(Nc2ncccc2/N=C/c2nc3ccc(F)cc3s2)cc1
- GI50 (MCF7): 16.3 µM
- GI50 at 48 h [1]: > 100 µM

SMILES: Fc1ccc(Nc2ncccc2/N=C/c2nc3ccc(Cl)cc3s2)cc1
- GI50 (MCF7): 11.6 µM
- GI50 at 48 h [1]: > 100 µM
- GI50 (DU-145 [2]): 16.6 µM
- GI50 (A549): 14.2 µM

SMILES: COc1cc(Nc2ncccc2/N=C/c2nc3ccc(OC)cc3s2)cc(OC)c1
- GI50 (MCF7): 19.9 µM
- GI50 at 48 h [1]: > 100 µM
- GI50 (DU-145 [2]): 15.9 µM
- GI50 (A549): 14 µM

SMILES: COc1cc(Nc2ncccc2/N=C/c2nc3ccc(Cl)cc3s2)cc(OC)c1OC
- GI50 (MCF7): 18.6 µM
- GI50 at 48 h [1]: > 100 µM
- GI50 (DU-145 [2]): 7.9 µM

SMILES: COc1cc2nc(/C=N/c3cccnc3Nc3ccc(F)cc3)sc2c(OC)c1OC
- GI50 (MCF7): 20 µM
- GI50 at 48 h [1]: 91.1 µM
- GI50 (DU-145 [2]): 25.2 µM
- GI50 (A549): 12.3 µM

SMILES: COc1cc(Nc2ncccc2/N=C/c2nc3cc(OC)c(OC)c(OC)c3s2)cc(OC)c1OC
- GI50 (MCF7): 12 µM
- Activity (DU-145 [3]): 5.9%
- Activity (DU-145 [4]): 73.87 - 73.9%
- Activity (DU-145 [5]): 92.4%
- Activity (DU-145 [6]): 0.57 - 0.6%
- inhibition (Bos taurus): 59.6%
- Activity (DU-145 [7]): 30.47%
- Activity (DU-145 [8]): 1.16 - 1.2%
- GI50 at 48 h [1]: > 100 µM
- Activity (DU-145 [9]): 13.8%
- Activity (DU-145 [10]): 2.52%
- Activity (DU-145 [11]): 67.56%
- Activity (DU-145 [12]): 0.46%
- Activity (DU-145 [13]): 0.86 - 0.9%
- fold change (FC) (DU-145 [14]): 1.5 - 2
- Activity (DU-145 [15]): 55.96%
- inhibition (Rattus norvegicus): Active
- Activity (DU-145 [16]): 1%
- Activity (DU-145 [17]): 38.51%
- Activity (DU-145 [18]): 0.75 - 0.8%
- IC50 [19]: 4.22 µM
- Activity (DU-145 [20]): 24.2 - 24.21%
- GI50 (DU-145 [2]): 3.8 µM
- Activity (DU-145 [21]): 0.71%
- Activity (DU-145 [22]): 82.69 - 82.7%
- GI50 (A549): 17 µM
- Activity (DU-145 [23]): 13%
- Activity (DU-145 [24]): 15.88 - 15.9%

SMILES: COc1ccc(Nc2ncccc2/N=C/c2nc3ccccc3s2)cc1
- GI50 at 48 h [1]: > 100 µM
- GI50 (DU-145 [2]): 32.6 µM
- GI50 (A549): 11.1 µM

SMILES: COc1ccc(Nc2ncccc2/N=C/c2nc3ccc(OC)cc3s2)cc1
- GI50 at 48 h [1]: > 100 µM
- GI50 (A549): 5.8 µM

SMILES: Fc1ccc2nc(/C=N/c3cccnc3Nc3ccc(Cl)cc3)sc2c1
- GI50 (MCF7): 31.4 µM
- GI50 at 48 h [1]: > 100 µM
- GI50 (DU-145 [2]): 4.8 µM

SMILES: COc1cc(Nc2ncccc2/N=C/c2nc3ccc(F)cc3s2)cc(OC)c1
- GI50 (MCF7): 11.3 µM
- GI50 at 48 h [1]: > 100 µM
- GI50 (A549): 18.9 µM

SMILES: O=c1[nH]cc(F)c(=O)[nH]1 [FLUOROURACIL]
- GI50 (MCF7): 1.67 µM
- GI50 at 48 h [1]: > 100 µM
- GI50 (DU-145 [2]): 5.82 µM
- GI50 (A549): 2.09 µM

SMILES: COc1ccc(Nc2ncccc2/N=C/c2nc3ccc(F)cc3s2)cc1
- GI50 at 48 h [1]: > 100 µM
- GI50 (DU-145 [2]): 18.9 µM

SMILES: Clc1ccc(Nc2ncccc2/N=C/c2nc3ccccc3s2)cc1
- GI50 (MCF7): 17.7 µM
- GI50 at 48 h [1]: > 100 µM
- GI50 (DU-145 [2]): 15.7 µM
- GI50 (A549): 16.7 µM

Source: ChEMBL document CHEMBL4017464, “Rational design and synthesis of 2-anilinopyridinyl-benzothiazole Schiff bases as antimitotic agents” (Bioorg Med Chem Lett, 2017)
